Laboratory results taken from ChEMBL document CHEMBL1141651, “Discovery of a potent, selective, and orally active proteasome inhibitor for the treatment of cancer” (J Med Chem, 2008).
Activity calls are given as the source filed them. The calls are words filed in the database; no cut-off is given here.

Legend:
[1] = AUC (0 to infinity) in Sprague-Dawley rat at 0.8 mg/kg, po; format: ADME, organism-based; design: dose 0.8 mg/kg, route oral, time infinity; conditions: plasma
Outline: (§1)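 Female Sprague–Dawley rats received a single dose by the iv or oral route. AUC from 0 to infinity was reported alongside terminal half-life, Vss, clearance and absolute oral bioavailability.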

[2] = Volume of distribution at steady state in CD1 mouse at 4 mg/kg, iv; format: ADME, organism-based; design: dose 4 mg/kg, route intravenous; conditions: in vivo, read-out: Vdss
Outline: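 Single-dose pharmacokinetics after iv or oral administration in female Sprague–Dawley rats and in CD-1 mice; plasma exposure (AUC0–∞) used to derive steady-state volume of distribution, clearance, terminal half-life and absolute oral bioavailability.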

Caspase-8 (Homo sapiens) = Caspase-8 (Homo sapiens) (UniProt Q14790); assay: Inhibition of human caspase 8 at 10 uM
Sequence of Caspase-8 (Homo sapiens) (Q14790 217-374 limits assumed): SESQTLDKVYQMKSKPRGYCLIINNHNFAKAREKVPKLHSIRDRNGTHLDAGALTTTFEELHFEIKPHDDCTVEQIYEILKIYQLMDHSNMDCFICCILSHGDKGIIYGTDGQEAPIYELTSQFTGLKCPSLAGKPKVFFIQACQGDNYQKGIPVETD
Sequence of Caspase-8 (Homo sapiens) (Q14790 385-479 limits assumed): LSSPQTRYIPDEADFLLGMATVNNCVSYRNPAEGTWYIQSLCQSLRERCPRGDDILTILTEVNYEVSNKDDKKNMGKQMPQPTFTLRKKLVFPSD

[3] = target: Endothelin-converting enzyme 1 (Homo sapiens) (UniProt P42892); assay: Inhibition of human ECE1 at 10 uM
Sequence of Endothelin-converting enzyme 1 (Homo sapiens) (P42892 whole entry): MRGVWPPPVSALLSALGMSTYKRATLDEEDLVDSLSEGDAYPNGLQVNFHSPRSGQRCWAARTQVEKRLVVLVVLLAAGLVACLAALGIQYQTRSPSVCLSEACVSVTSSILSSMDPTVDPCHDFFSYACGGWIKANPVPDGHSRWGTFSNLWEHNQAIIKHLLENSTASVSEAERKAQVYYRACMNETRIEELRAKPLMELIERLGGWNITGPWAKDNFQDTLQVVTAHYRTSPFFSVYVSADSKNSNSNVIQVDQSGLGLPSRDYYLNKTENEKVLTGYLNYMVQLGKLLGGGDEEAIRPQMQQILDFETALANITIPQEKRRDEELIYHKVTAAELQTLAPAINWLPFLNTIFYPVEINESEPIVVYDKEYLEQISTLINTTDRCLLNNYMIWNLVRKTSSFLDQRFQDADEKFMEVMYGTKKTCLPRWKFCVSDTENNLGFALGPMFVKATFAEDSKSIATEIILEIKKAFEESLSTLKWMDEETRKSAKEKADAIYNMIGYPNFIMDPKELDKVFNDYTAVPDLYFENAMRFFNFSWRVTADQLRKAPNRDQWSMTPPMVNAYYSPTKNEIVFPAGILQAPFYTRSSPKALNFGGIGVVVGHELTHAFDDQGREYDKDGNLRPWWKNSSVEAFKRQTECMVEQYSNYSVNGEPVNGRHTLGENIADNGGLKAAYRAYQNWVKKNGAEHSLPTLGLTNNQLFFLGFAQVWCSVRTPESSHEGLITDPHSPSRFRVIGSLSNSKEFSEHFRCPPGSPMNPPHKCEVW

Sus scrofa = species on record: Sus scrofa; assay: Inhibition of pig pepsin at 10 uM
[4] = Inhibition of bacterial prolyl oligopeptidase at 10 uM
[5] = Inhibition of chymotrypsin-like activity of human 20S proteasome in Molt4 cells; format: cell-based; conditions: molt-4
Outline: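 Intact human leukemia Molt-4 cells were given the cell-permeable fluorogenic chymotrypsin-like substrate MeOSuc-FLF-AFC, so the read-out also reflects inhibitor cell permeability. Potency is reported as EC50.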

[6] = Half life in Sprague-Dawley rat at 0.2 mg/kg, iv; format: ADME, organism-based; design: dose 0.2 mg/kg, route intravenous; conditions: in vivo
Outline: (§2)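 Female Sprague–Dawley rats and CD-1 mice each received a single iv or oral (po) dose. Terminal half-life and systemic clearance were estimated from plasma exposure over time, alongside AUC0→∞, Vss and absolute oral bioavailability.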

[7] = AUC (0 to infinity) in Sprague-Dawley rat at 0.2 mg/kg, iv; format: ADME, organism-based; design: dose 0.2 mg/kg, route intravenous, time infinity; conditions: plasma; outline: as §1
[8] = Clearance in Sprague-Dawley rat at 0.2 mg/kg, iv; format: ADME, organism-based; design: dose 0.2 mg/kg, route intravenous; conditions: in vivo; outline: as §2
[9] = AUC (0 to infinity) in CD1 mouse at 10 mg/kg, po; format: ADME, organism-based; design: time infinity, dose 10 mg/kg, route oral; conditions: plasma
Outline: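 CD-1 mice received a single dose by the iv or oral route. AUC from 0 to infinity was reported with terminal half-life, Vss, clearance and absolute oral bioavailability.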

Mus musculus = assay: Inhibition of 20S proteasome beta5beta1 subunit binding in human RPMI 8226 cells xenografted mouse; format: functional, organism-based
Cytochrome P450 2C9 = Cytochrome P450 2C9 (Homo sapiens, UniProt P11712); assay: Inhibition of human recombinant CYP2C9 upto 30 uM; format: ADME; conditions: recombinant enzyme
Sequence of Cytochrome P450 2C9 (P11712 whole entry, canonical isoform): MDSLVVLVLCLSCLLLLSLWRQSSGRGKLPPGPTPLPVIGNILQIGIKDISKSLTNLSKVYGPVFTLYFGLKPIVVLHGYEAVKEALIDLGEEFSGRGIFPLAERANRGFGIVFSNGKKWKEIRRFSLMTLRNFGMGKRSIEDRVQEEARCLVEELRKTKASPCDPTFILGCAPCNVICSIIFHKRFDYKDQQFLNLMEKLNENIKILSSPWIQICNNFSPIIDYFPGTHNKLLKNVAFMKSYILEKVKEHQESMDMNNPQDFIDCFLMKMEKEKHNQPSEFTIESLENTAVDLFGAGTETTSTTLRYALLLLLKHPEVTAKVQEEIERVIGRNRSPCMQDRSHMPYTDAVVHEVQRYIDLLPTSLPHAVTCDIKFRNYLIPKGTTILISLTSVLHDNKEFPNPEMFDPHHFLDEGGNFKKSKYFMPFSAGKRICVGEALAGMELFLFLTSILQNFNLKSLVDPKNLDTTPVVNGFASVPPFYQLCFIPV
Outline: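 Recombinant human P-450 isoforms (1A2, 2C9, 2C19, 2D6) with fluorescent P-450 substrates; tested at concentrations up to 30 µM to gauge inhibition.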

[10] = target: Calpain-1 catalytic subunit (Homo sapiens) (UniProt P07384); assay: Inhibition of human calpain 1 at 10 uM
Sequence of Calpain-1 catalytic subunit (Homo sapiens) (P07384 whole entry): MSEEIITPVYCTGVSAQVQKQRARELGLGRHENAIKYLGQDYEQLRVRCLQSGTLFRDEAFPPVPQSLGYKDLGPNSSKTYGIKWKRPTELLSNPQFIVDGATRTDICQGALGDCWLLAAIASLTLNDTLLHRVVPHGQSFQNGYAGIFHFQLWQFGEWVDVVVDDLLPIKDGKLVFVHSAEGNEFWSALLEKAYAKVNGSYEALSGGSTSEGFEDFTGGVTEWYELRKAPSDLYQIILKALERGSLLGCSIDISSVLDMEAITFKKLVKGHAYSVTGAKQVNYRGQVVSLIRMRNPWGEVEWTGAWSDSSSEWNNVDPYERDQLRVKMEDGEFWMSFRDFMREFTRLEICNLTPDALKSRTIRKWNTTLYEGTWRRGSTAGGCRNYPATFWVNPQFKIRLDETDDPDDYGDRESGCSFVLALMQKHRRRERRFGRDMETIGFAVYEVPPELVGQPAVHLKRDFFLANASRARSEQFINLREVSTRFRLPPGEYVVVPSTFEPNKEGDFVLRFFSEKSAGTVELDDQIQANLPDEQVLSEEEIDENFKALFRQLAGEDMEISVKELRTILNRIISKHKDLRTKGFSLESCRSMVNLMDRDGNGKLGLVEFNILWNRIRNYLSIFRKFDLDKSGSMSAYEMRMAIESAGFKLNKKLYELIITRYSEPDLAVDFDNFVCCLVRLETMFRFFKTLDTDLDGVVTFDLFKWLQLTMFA

[11] = target: Cathepsin B (Homo sapiens) (UniProt P07858); assay: Inhibition of human cathepsin B at 10 uM
[12] = target: Dipeptidyl peptidase 1 (Bos taurus) (UniProt Q3ZCJ8); assay: Inhibition of bovine cathepsin C at 10 uM
Sequence of Dipeptidyl peptidase 1 (Bos taurus) (Q3ZCJ8 25-134 limits assumed): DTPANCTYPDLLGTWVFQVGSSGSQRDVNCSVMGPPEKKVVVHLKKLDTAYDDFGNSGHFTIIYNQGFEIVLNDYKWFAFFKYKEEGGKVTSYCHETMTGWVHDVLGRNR
Sequence of Dipeptidyl peptidase 1 (Bos taurus) (Q3ZCJ8 231-394 limits assumed): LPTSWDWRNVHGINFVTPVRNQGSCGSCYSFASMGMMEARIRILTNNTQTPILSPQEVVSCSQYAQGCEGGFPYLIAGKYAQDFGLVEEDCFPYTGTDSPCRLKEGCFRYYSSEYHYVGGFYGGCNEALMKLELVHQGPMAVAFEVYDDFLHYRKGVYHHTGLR
Sequence of Dipeptidyl peptidase 1 (Bos taurus) (Q3ZCJ8 395-463 limits assumed): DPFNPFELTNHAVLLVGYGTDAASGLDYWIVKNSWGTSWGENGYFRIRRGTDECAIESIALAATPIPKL

[13] = target: Cathepsin D (Homo sapiens) (UniProt P07339); assay: Inhibition of human cathepsin D at 10 uM
Sequence of Cathepsin D (Homo sapiens) (P07339 65-162 limits assumed): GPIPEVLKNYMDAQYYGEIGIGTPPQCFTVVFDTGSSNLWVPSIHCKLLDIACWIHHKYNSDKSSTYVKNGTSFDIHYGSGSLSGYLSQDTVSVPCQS
Sequence of Cathepsin D (Homo sapiens) (P07339 169-412 limits assumed): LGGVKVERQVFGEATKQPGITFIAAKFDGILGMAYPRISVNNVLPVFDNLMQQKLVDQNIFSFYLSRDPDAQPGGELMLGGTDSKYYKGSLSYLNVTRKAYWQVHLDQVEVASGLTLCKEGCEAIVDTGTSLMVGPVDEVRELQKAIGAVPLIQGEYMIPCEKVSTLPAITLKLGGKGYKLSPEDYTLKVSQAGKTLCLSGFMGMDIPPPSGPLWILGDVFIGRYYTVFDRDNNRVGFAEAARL

[14] = target: Cathepsin E (Homo sapiens) (UniProt P14091); assay: Inhibition of human cathepsin E at 10 uM
Sequence of Cathepsin E (Homo sapiens) (P14091 whole entry): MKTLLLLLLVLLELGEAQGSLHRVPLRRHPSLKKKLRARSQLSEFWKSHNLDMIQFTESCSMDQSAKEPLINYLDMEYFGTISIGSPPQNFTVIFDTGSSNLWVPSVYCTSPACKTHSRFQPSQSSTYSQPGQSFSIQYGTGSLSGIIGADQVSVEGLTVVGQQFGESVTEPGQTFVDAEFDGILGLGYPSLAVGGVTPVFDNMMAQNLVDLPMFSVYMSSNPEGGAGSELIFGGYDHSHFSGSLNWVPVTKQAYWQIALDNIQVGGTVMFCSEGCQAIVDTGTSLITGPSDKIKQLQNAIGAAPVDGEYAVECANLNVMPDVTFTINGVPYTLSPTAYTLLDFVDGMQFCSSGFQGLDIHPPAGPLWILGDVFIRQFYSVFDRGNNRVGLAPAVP

[15] = target: Cathepsin G (Homo sapiens) (UniProt P08311); assay: Inhibition of human cathepsin G at 10 uM
Cathepsin G = Cathepsin G (Homo sapiens, UniProt P08311); assay: Inhibition of human cathepsin G
Chymase (Homo sapiens) = Chymase (Homo sapiens) (UniProt P23946); assay: Inhibition of human chymase at 10 uM
Sequence of Chymase (Homo sapiens) (P23946 whole entry): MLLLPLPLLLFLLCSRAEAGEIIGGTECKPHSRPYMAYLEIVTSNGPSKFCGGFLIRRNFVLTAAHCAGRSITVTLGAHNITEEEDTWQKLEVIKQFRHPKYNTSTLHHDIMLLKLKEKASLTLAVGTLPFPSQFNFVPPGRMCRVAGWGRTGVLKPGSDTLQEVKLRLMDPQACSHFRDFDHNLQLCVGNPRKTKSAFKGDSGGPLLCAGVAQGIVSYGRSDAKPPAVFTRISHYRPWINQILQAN

[16] = Inhibition of human chymotrypsin
Outline: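 Cross-reactivity was tested against human pancreas α-chymotrypsin using a fluorogenic specific substrate. Results are expressed as IC50.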

[17] = target: Coagulation factor VII (Homo sapiens) (UniProt P08709); assay: Inhibition of human factor 7a at 10 uM
Sequence of Coagulation factor VII (Homo sapiens) (P08709 61-212 limits assumed): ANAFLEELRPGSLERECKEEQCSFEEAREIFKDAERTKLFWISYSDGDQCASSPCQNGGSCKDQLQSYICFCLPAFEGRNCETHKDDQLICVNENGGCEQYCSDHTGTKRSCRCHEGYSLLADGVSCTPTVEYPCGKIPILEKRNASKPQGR
Sequence of Coagulation factor VII (Homo sapiens) (P08709 213-466 limits assumed): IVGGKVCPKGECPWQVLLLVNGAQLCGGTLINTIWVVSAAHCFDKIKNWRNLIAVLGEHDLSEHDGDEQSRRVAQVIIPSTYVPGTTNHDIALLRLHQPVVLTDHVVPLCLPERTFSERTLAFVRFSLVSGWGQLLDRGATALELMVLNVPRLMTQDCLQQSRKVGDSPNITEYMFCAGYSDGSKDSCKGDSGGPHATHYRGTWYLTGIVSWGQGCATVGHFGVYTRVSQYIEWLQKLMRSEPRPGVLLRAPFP

[18] = target: Plasma kallikrein (Homo sapiens) (UniProt P03952); assay: Inhibition of human plasma kallikrein at 10 uM
[19] = target: Neutrophil collagenase (Homo sapiens) (UniProt P22894); assay: Inhibition of human MMP8 at 10 uM
Sequence of Neutrophil collagenase (Homo sapiens) (P22894 101-467 limits assumed): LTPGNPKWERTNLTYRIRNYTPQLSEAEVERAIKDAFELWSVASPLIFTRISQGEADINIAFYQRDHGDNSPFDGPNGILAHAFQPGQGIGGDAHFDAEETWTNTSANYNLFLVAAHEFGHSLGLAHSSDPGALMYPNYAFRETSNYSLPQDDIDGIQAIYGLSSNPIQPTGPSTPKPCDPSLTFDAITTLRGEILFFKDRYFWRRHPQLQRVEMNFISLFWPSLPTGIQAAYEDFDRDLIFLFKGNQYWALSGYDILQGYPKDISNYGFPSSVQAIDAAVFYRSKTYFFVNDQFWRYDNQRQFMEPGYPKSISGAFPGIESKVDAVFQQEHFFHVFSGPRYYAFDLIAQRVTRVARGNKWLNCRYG

Caspase-3 (Homo sapiens) = Caspase-3 (Homo sapiens) (UniProt P42574); assay: Inhibition of human caspase 3 at 10 uM
Sequence of Caspase-3 (Homo sapiens) (P42574 29-175 limits assumed): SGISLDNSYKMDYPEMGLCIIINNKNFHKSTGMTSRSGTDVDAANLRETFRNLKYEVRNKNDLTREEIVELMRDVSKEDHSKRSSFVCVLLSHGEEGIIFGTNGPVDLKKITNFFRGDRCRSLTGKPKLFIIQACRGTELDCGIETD
Sequence of Caspase-3 (Homo sapiens) (P42574 176-277 limits assumed): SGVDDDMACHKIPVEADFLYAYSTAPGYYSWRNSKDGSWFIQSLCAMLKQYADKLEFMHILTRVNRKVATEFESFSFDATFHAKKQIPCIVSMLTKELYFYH

Trypsin (Homo sapiens) = Trypsin (Homo sapiens) (UniProt P07477+P07478+P35030); assay: Inhibition of human trypsin at 10 uM; format: protein assay
[20] = Metabolic stability in dog liver microsomes; format: ADME, Canis lupus familiaris, Microsome

## CC(C)C[C@H](NC(=O)[C@@H](NC(=O)c1cccc(-c2ccccc2)n1)[C@@H](C)O)B(O)O [DELANZOMIB]
[1]
  AUC(0-inf): 2.2 µg·h/mL
[2]
  Vd: 10.3 L/kg
Caspase-8 (Homo sapiens)
  inhibition: -2%
[3]
  inhibition: 21%
Sus scrofa
  inhibition: -5%
[4]
  inhibition: 13%
[5]
  EC50: 0.0135 µM
[6]
  half-life: 71 h
[7]
  AUC(0-inf): 1.03 µg·h/mL
[8]
  clearance: 0.19 L/h/kg
[9]
  AUC(0-inf): 2.85 µg·h/mL
Mus musculus
  Activity: inactive
Cytochrome P450 2C9
  Activity: Not Active
[10]
  inhibition: 0%
[11]
  inhibition: 7%
[12]
  inhibition: -8%
[13]
  inhibition: 1%
[14]
  inhibition: -3%
[15]
  inhibition: 86%
Cathepsin G
  IC50: 2.11 µM
Chymase (Homo sapiens)
  inhibition: 80%
[16]
  IC50: 5.33 µM
[17]
  inhibition: 2%
[18]
  inhibition: 0%
[19]
  inhibition: -1%
Caspase-3 (Homo sapiens)
  inhibition: 2%
Trypsin (Homo sapiens)
  inhibition: 0%
[20]
  half-life: > 0.667 h
